Measurements taken from ChEMBL document CHEMBL4431338, “Design, synthesis and biological evaluation of novel hamamelitannin analogues as potentiators for vancomycin in the treatment of biofilm related Staphylococcus aureus infections” (Bioorg Med Chem, 2016).

How the values were obtained:
[1] = tested on: Staphylococcus aureus; test: Potentiation of vancomycin-mediated reduction in CFU per biofilm of Staphylococcus aureus Mu50 after 24 hrs; type: functional, organism-based; details: Mu50, 24 h
[2] = tested on: Staphylococcus aureus; test: Potentiation of vancomycin-mediated reduction in CFU per biofilm of Staphylococcus aureus Mu50 preincubated for 20 hrs followed by vancomycin addition measured after 24 hrs; type: functional, organism-based
Procedure, shortened: (§1)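 Inoculum: overnight MH culture resuspended in 2× MH at OD590 0.2. Analogue present during 4 h adhesion at 37 °C, then after a saline wash for 20 h more at 37 °C. Biofilms then rinsed and exposed to vancomycin (20 μg/ml) alone in saline for 24 h at 37 °C. Line 5 uses analogue at 100 μM; line 4 uses lower concentrations, with EC50 as the level doubling vancomycin killing. CFU/biofilm counted by plating after vortex/sonication, as % reduction vs untreated control. n ≥ 9.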

[3] = tested on: Staphylococcus aureus; test: Growth inhibition of Staphylococcus aureus Mu50 after 20 hrs by broth microdilution method; type: organism-based; details: in vitro
Procedure, shortened: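 S. aureus Mu50 grown in Mueller–Hinton broth at 37 °C, aerobic; MICs determined in triplicate in flat-bottom 96-well microtiter plates following an earlier published method.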

[4] = tested on: Staphylococcus aureus; test: Potentiation of vancomycin-mediated reduction in CFU per biofilm of Staphylococcus aureus Mu50 preincubated with compound at 100 uM for 20 hrs followed by vancomycin addition measured after 24 hrs (reference value: 30 +/- 14%); type: functional; design: scale not given: the % may be the effect or the level left; procedure, shortened: as §1
[5] = tested on: Staphylococcus aureus; test: Potentiation of vancomycin-mediated reduction in CFU per biofilm of Staphylococcus aureus Mu50 at 100 uM after 24 hrs (reference value: 30 +/- 14%); type: functional; design: scale not given: the % may be the effect or the level left

SMILES | EC50 [1] [µM] | EC50 [2] [µM] | MIC [3] [µM] | Activity [4] [%] | Activity [5] [%]
O=C(NC[C@]1(O)CO[C@H](CNC(=O)c2ccccc2Cl)[C@H]1O)c1ccccc1 | 0.389 | 0.389 |  |  | 
O=C(NC[C@]1(O)CO[C@H](CNS(=O)(=O)C(F)(F)F)[C@H]1O)c1ccccc1 |  |  | > 500 | 71 | 57
O=C(NC[C@@H]1OC[C@@](O)(CNC(=O)c2ccccc2)[C@@H]1O)c1ccccc1 | > 250 | 224 | > 500 | 48 | 44
O=C(NC[C@]1(O)CO[C@H](CNS(=O)(=O)c2ccc(-c3ccccc3)cc2)[C@H]1O)c1ccccc1 |  |  | > 500 | 84 | 83
O=C(NC[C@]1(O)CO[C@H](Cn2cc(-c3ccccc3)nn2)[C@H]1O)c1ccccc1 |  |  | > 500 | 46 | 66
O=C(NC[C@]1(O)CO[C@H](CNC(=S)Nc2ccccc2)[C@H]1O)c1ccccc1 |  |  | > 500 | 80 | 73
O=C(NC[C@H]1OC[C@@](O)(CNC(=O)c2ccccc2)[C@@H]1O)c1ccccc1 | 124 | 97 | > 500 | 66 | 65
CS(=O)(=O)NC[C@H]1OC[C@@](O)(CNC(=O)c2ccccc2)[C@@H]1O |  |  | > 500 | 69 | 62
O=C(NC[C@]1(O)CO[C@H](CNC(=O)c2ccccc2OC(F)(F)F)[C@H]1O)c1ccccc1 | 56.7 | 26.4 | > 500 | 78 | 69
O=C(NC[C@]1(O)CO[C@H](CNCc2ccccc2)[C@H]1O)c1ccccc1 | 45.1 | 41.2 | > 500 | 81 | 78
CN(C[C@H]1OC[C@@](O)(CNC(=O)c2ccccc2)[C@@H]1O)C(=O)c1ccccc1 | 24.3 | 8.5 | > 500 | 94 | 90
O=C(NC[C@]1(O)CO[C@H](CNC(=O)c2ccccc2OC(F)F)[C@H]1O)c1ccccc1 | 25.7 | 31 | > 500 | 81 | 78
O=C(NC[C@]1(O)CO[C@H](CNC(=O)c2ccccc2I)[C@H]1O)c1ccccc1 | 20.4 | 1.9 | > 500 | 96 | 84
CC(C)S(=O)(=O)NC[C@H]1OC[C@@](O)(CNC(=O)c2ccccc2)[C@@H]1O |  |  | > 500 | 72 | 67
Cc1ccc(S(=O)(=O)NC[C@H]2OC[C@@](O)(CNC(=O)c3ccccc3)[C@@H]2O)cc1 |  |  | > 500 | 83 | 74
O=C(NC[C@]1(O)CO[C@H](CN2Cc3ccccc3C2=O)[C@H]1O)c1ccccc1 | 60.2 | 57.7 | > 500 | 75 | 70
CCS(=O)(=O)NC[C@H]1OC[C@@](O)(CNC(=O)c2ccccc2)[C@@H]1O |  |  | > 500 | 49 | 47
O=C(NC[C@]1(O)CO[C@H](Cn2nncc2-c2ccccc2)[C@H]1O)c1ccccc1 |  |  | > 500 | 53 | 26
O=C(NC[C@]1(O)CO[C@H](CNS(=O)(=O)c2ccccc2)[C@H]1O)c1ccccc1 |  |  | > 500 | 78 | 69
O=C(NC[C@H]1OC[C@@](O)(CNC(=O)c2ccccc2)[C@@H]1O)Nc1ccccc1 |  |  | > 500 | 76 | 81
O=C(NC[C@]1(O)CO[C@H](CNS(=O)(=O)c2ccccc2Cl)[C@H]1O)c1ccccc1 |  |  | > 500 | 65 | 73
O=C(NC[C@]1(O)CO[C@H](CNS(=O)(=O)c2ccc(Cl)cc2)[C@H]1O)c1ccccc1 | 27.8 | 23.5 | > 500 | 86 | 85
O=C(NC[C@]1(O)CO[C@H](CNC(=O)c2ccccc2Br)[C@H]1O)c1ccccc1 | 19.7 | 9.8 | > 500 | 96 | 82
O=C(OC[C@H]1OC(O)[C@@](O)(COC(=O)c2cc(O)c(O)c(O)c2)[C@@H]1O)c1cc(O)c(O)c(O)c1 (stereo partly drawn) [HAMAMELITANNIN] | 165 | 146 | > 500 | 57 | 57
